PMI act satM6P = PMI (human) activation, high substrate. coupled PMI enzyme assay, resazurin fluorescence, 20 min; hits give high values; 1 = untreated enzyme, 0 = substrate-free blank. actives 0.34% (n = 190,000). AID 1216. P34949. activation factor at 20 µM;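 active = activation factor of 2 or more at 20 µM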
Target sequence (P34949 whole entry, looked up): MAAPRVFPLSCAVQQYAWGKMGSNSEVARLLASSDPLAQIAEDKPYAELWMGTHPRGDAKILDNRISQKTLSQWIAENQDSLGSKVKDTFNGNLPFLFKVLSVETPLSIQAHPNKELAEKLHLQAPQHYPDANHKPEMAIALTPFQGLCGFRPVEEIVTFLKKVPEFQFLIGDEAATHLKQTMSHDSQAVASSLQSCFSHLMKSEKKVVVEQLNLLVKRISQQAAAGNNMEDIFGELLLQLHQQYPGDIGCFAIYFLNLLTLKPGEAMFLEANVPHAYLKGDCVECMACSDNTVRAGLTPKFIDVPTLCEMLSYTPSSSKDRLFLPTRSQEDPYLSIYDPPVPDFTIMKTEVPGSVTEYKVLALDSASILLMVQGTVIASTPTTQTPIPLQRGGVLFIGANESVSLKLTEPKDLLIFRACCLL
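Test system: human PMI in coupled enzyme assay; Input: PMI at 15 ng/mL final; Medium: HEPES buffer, pH 7.4; Schedule: 20 min incubation at room temperature; Technique: resorufin fluorescence at Ex 544/Em 590 nm; Compound: 20 µM single dose; Probe or stimulus: Near-saturating mannose-6-phosphate, 1.0 mM.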
NCF1 inh = inhibitors of human p47phox binding; AID 1274; p47phox/p22phox peptide binding, fluorescence polarization, 2 h; inhibition, % at 24.7 µM; actives 0.53% (n = 220,000); P14598;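 active = inhibition above about 30%, limit read from the data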;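 note: 0% = p47phox with labelled peptide and 100% = labelled peptide alone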
Redox H2O2 prof = compounds producing H2O2 with reducing agent – biochemical, NIH compound library profiling, artefact control for MLSCN library redox annotation, primary screen; actives 0.03% (n = 200,000); activation, % at 10 µM; AID 878; DTT-dependent redox cycling H2O2, phenol red/HRP absorbance; 100% = 100 µM peroxide control, 0% = buffer;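 active = activation of at least 50% relative to the plate's high and low controls in the primary single-dose screen; inactive = activation below 50%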;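 note: compound incubated with DTT at 0.8 mM final as the reducing agent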
Diaphorase act = diaphorase activation or chemical reduction counter-screen; Diaphorase/resazurin coupled assay, resorufin fluorescence, 16 min; hits give high values; 1 = vehicle wells, 0 = NADH-free wells; activation factor at 20 µM; actives 0.005% (n = 190,000); AID 1229;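 active = diaphorase activity raised at least twofold by the compound at 20 µM; inactive = activation factor below 2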
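Material: Clostridium kluyveri diaphorase, purified enzyme; Quantity: enzyme 0.07 U/mL final; Medium: HEPES pH 7.4 buffer with MgCl2 and Tween 20; Dosing: single compound dose of 20 µM, 1% DMSO final; Schedule: 16 min reaction at room temperature; Measured by: red resorufin fluorescence at 544/590 nm excitation/emission.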
PMI act = increases human mannose-6-phosphate isomerase activity. P34949. purified human PMI, coupled resazurin fluorescence, 20 min; hits give high values; 1 = vehicle control, 0 substrate-free wells. activation factor at 20 µM. actives 0.005% (n = 190,000). AID 1214;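 active = activation factor of 2 or more at 20 µM, relative to plate controls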
Efa HMGR inh = E. faecalis class II HMG-CoA reductase inhibition | purified E. faecalis HMGR, NADPH absorbance 340 nm kinetic | inhibition, % at 10 µM | actives 0.41% (n = 190,000) | AID 1066;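 active = inhibition above a set limit, the median over all tested compounds plus 3 SD, cut at about 9.5% in these data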;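 note: enzyme runs in reverse so mevalonate oxidation gives rising NADPH absorbance; 0% = complete reaction with DMSO and 100% = background rate lacking mevalonate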
The depositor's hits bear a star; . = no result shown; + = active, no number. In the library only some 1.2% were active in any assay of this set; here they are far more common.

SMILES	PMI act satM6P	NCF1 inh	Redox H2O2 prof	Diaphorase act	PMI act	Efa HMGR inh
Nc1ccc(N)c(C(=O)O)c1	.	41.0*	.	.	.	.
O=C(O)Cc1ccc(C(=O)c2ccccc2)s1	1.2	2.3	-3.1	0.9	1.1	2.1
O=C(COc1cccc(Br)c1)N/N=C1\CCCc2ccccc21	1	4.6	-0.1	0.9	1	-5.8
COC(=O)/C(C#N)=C/N(C)C	.	-17.9	.	.	.	.
CC(C)CC(N)C(=O)OCc1ccc([N+](=O)[O-])cc1 (stereo not given)	.	-14.8	.	.	.	.
COc1ccc(C(=O)c2ccc(CC(=O)O)s2)cc1	2.4*	12.1	-1.5	0.9	1.6	-1.4
Cc1cc(C)n(CC(=O)O)c(=O)c1[N+](=O)[O-]	0.9	-4.1	-1.6	1	1.2	-5.9
Cc1ccc2[nH]c(=S)cc(C)c2c1	1.4	-6.4	0.9	0.7	0.9	-4.0
CC(C)NC(=O)CSc1nc2ccccc2n1CC(=O)N(C(C)C)C(C)C	1	-8.8	0.2	1.1	1.1	23.4*
CCCCc1c(C)nc2ccc(Br)cc2c1SCCC#N	0.9	0.9	0.0	0.8	0.9	0.4
C/C(=N\Nc1ccc(F)cc1F)c1ccc(F)cc1	2.4*	-2.4	3.0	0.9	1.4	-1.9
COc1cc(Cn2c(=O)oc3ccc(C)cc32)ccc1OC(C)C	1	-10.4	1.3	1	1	14.2*
CCOC(=O)C1(C)NC(c2cc(OC)c(OC)c(OC)c2)C2C(=O)N(CC)C(=O)C21 (stereo not given)	1.1	-15.1	0.4	1	1.1	-3.3
O=C(N/C(=C\c1ccc(Cl)cc1)C(=O)N1CCOCC1)c1ccc([N+](=O)[O-])cc1	1	-3.3	-1.1	1	1	4.6
C/C(=N\Nc1ccc(F)cc1F)c1ccc(Br)s1	2.6*	-3.7	-2.1	0.9	1.7	-0.6
Cc1ccc2c(C)cc(=S)[nH]c2c1	2.8*	-2.5	-1.0	0.9	1.8	-6.2
CS(=O)(=O)N(CC(=O)NC1CCCCC1)Cc1ccc(F)cc1	1	-9.3	0.4	0.9	0.9	6.1
Fc1ccc(Nc2ccc3ccccc3n2)c(F)c1	1	-1.5	-1.4	1	1.2	-4.7
CC1=C(C#N)c2nc(N)c(C#N)c(C)c2/C1=C\c1ccc(-c2ccccc2C(=O)O)o1	0.9	37.1*	0.4	0.4	1.2	-3.9
CCOC(=O)c1cc(NC(=O)c2ccc(C)cc2)c(=O)oc1C(F)(F)F	2.6*	6.0	1.1	0.9	1.7	-8.8
COc1ccc(N2C(=O)C(CN3CCCCC3)C2c2ccccc2)cc1 (stereo not given)	1.1	-9.5	-0.3	1.2	1.1	14.8*
COC(=O)N1CCN(CCc2ccccc2)CC1	1	6.4	-0.1	1	1	12.8*
COC(=O)C1(NC(=O)NC2CCCCC2)CCCCC1	.	-9.2	.	.	.	.
N#C/C(=C/c1cccn1-c1cccc(C(=O)O)c1)c1ccc(F)cc1	1	-10.3	-1.2	0.9	1	-1.4
Cc1nn(CC(=O)NCc2ccco2)c(C)c1[N+](=O)[O-]	.	-0.2	.	.	.	.
Fc1ccc(N/N=C/c2ccc(N3CCOCC3)cc2)c(F)c1	2.2*	-3.1	-2.2	0.9	1.7	0.4
Cc1oc(-c2ccc(Cl)cc2)nc1CN1CCC(C(=O)N2CCc3ccccc3C2)CC1	1	45.1*	0.4	1	1	-1.8
CC(=O)c1cc(NC(=O)c2ccccc2)c(=O)oc1C	2.1*	-6.5	-2.0	0.9	1.7	-2.6

Screening results as filed in PubChem BioAssay.
